Measurements published in ChEMBL document CHEMBL1154400, “Pharmacokinetics of single- and multiple-dose oral clarithromycin in soft tissues determined by microdialysis” (Antimicrob Agents Chemother, 2007).

Key:
[1] = Terminal half life in human plasma unbound fraction at 500 mg, po, bid for 3 to 5 days; format: ADME, organism-based; settings: read-out: beta t1/2 (converted)
In short: (§1)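 Free plasma concentrations obtained by applying each volunteer's measured protein binding to total plasma concentrations, measured by HPLC after the 250 mg single dose or the 500 mg b.i.d. steady-state dose, with sampling over 8 h.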

[2] = Terminal half life in human subcutaneous interstitial-space fluid of adipose tissue at 500 mg, po, bid for 3 to 5 days; format: ADME, organism-based; settings: read-out: beta t1/2 (converted)
In short: (§2)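 Oral clarithromycin 500 mg b.i.d. for 3-5 days, starting 12 h after a single 250 mg dose; last dose given supervised on the morning of day 2 after a baseline blood draw and a 2-h trough dialysate. Sampling as on day 1: microdialysis of muscle and adipose tissue plus venous plasma over 8 h, HPLC. Dialysate concentrations corrected for individual recovery.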

[3] = Terminal half life in human interstitial-space fluid of skeletal muscle at 500 mg, po, bid for 3 to 5 days; format: ADME, organism-based, Muscle tissue; settings: read-out: beta t1/2 (converted); in short: as §2
Homo sapiens [4] = test: Volume of distribution at steady state in human plasma at 500 mg, po, bid for 3 to 5 days; format: ADME, organism-based; settings: in vivo
In short: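 Healthy male volunteers (n=7, 25–37 y) took clarithromycin 500 mg orally b.i.d. for 3–5 days, with the last dose supervised. Venous blood (lithium heparin) was sampled every 20 min over 0–4 h and every 30 min over 4–8 h, and plasma was assayed by HPLC. Vss = CL × MRT, with CL = dose × F/AUC0-∞ and F taken as 55%. AUCs were calculated by the linear trapezoidal rule.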

[5] = Total clearance in human plasma at 500 mg, po, bid for 3 to 5 days; format: ADME, organism-based
[6] = Drug uptake in human adipose tissue assessed as in vivo drug recovery by microdialysis; format: ADME, organism-based
In short: (§3)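 Retrodialysis after the 8-h sampling: clarithromycin 5 mg/liter added to the Ringer's perfusate (1.5 µl/min). Recovery (%) = 100 - 100 x Cdialysate/Cperfusate, taken as the mean of two measurements per subject, in muscle and adipose tissue probes.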

[7] = Drug uptake in human Skeletal muscles assessed as in vivo drug recovery by microdialysis; format: ADME, organism-based, Muscle tissue; in short: as §3
[8] = Tmax in human interstitial-space fluid of skeletal muscle at 500 mg, po, bid for 3 to 5 days; format: ADME, organism-based, Muscle tissue; in short: as §2
[9] = Terminal half life in human plasma at 500 mg, po, bid for 3 to 5 days; format: ADME, organism-based; settings: read-out: beta t1/2 (converted); in short: as §2
[10] = Tmax in human plasma at 500 mg, po, bid for 3 to 5 days; format: ADME, organism-based; in short: as §2
[11] = Tmax in human plasma unbound fraction at 500 mg, po, bid for 3 to 5 days; format: ADME, organism-based; in short: as §1
[12] = Tmax in human interstitial-space fluid of subcutaneous adipose tissue at 500 mg, po, bid for 3 to 5 days; format: ADME, organism-based; in short: as §2
[13] = Protein binding in human plasma at 250 mg, po; format: ADME, organism-based; settings: read-out: PPB (converted)
In short: (§4)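 Plasma ultrafiltration done for each volunteer on samples taken 80 and 180 min post-dose, after both the single dose and at steady state. 300 µl aliquots spun through 5,000-MW-cutoff regenerated-cellulose filters at 5,000 x g, 30 min, ambient temperature. Ultrafiltrate concentrations corrected for 5% mean membrane binding. Binding (%) = 100 - 100 x Cultrafiltrate corr/Cplasma total.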

[14] = Protein binding in human plasma at 500 mg, po bid for 3 to 5 days; format: ADME, organism-based; settings: read-out: PPB (converted); in short: as §4
[15] = AUC (0 to 8 hrs) in fasting human plasma at 250 mg, po; format: ADME, organism-based; design: dose 250 mg, time < 8 hr, route oral
In short: (§5)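 Healthy male volunteers aged 25-37 y, fasting; single oral 250 mg tablet after 60-min probe equilibration. Microdialysis probes in skeletal muscle and subcutaneous adipose tissue, perfused with Ringer's at 1.5 µl/min; dialysate and antecubital venous blood sampled every 20 min to 4 h, then every 30 min to 8 h. HPLC assay. Interstitial concentration = 100 x Cdialysate/recovery.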

Homo sapiens [16] = test: Free AUC (0 to 8 hrs) in fasting human plasma at 250 mg, po; format: ADME, organism-based; settings: in vivo; in short: as §1
[17] = AUC (0 to 8 hrs) in fasting human interstitial-space fluid of subcutaneous adipose tissue at 250 mg, po; format: ADME, organism-based; in short: as §5
[18] = AUC (0 to 8 hrs) in fasting human interstitial-space fluid of skeletal muscle at 250 mg, po; format: ADME, organism-based, Muscle tissue; design: time < 8 hr, dose 250 mg, route oral; in short: as §5
[19] = AUC (0 to 24 hrs) in fasting human plasma at 250 mg, po; format: ADME, organism-based; design: dose 250 mg, time < 24 hr, route oral; in short: as §5
Homo sapiens [20] = test: Free AUC (0 to 24 hrs) in fasting human plasma at 250 mg, po; format: ADME, organism-based; settings: in vivo
[21] = AUC (0 to 24 hrs) in fasting human interstitial-space fluid of subcutaneous adipose tissue at 250 mg, po; format: ADME, organism-based; in short: as §5
[22] = AUC (0 to 24 hrs) in fasting human interstitial-space fluid of skeletal muscle at 250 mg, po; format: ADME, organism-based, Muscle tissue; design: time < 24 hr, dose 250 mg, route oral; in short: as §5
[23] = Ratio of AUC (0 to 24 hrs) in fasting human interstitial-space fluid of subcutaneous adipose tissue to free AUC (0 to 24 hrs) in fasting human plasma at 250 mg, po; format: ADME, organism-based; settings: read-out: Ratio AUC
In short: (§6)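 AUC0-8, AUC0-12 and AUC0-24 by the linear trapezoidal rule. Values at 12 h and 24 h extrapolated as C8 x e^(-kel x t) from the 8-h concentration. At steady state, AUC0-24 = AUC0-12 x 2. Tissue-to-free-plasma ratios use free plasma AUC, from each subject's own protein binding.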

[24] = Ratio of AUC (0 to 24 hrs) in fasting human interstitial-space fluid of skeletal muscle to free AUC (0 to 24 hrs) in fasting human plasma at 250 mg, po; format: ADME, organism-based; settings: read-out: Ratio AUC; in short: as §6
[25] = Cmax in fasting human plasma at 250 mg, po; format: ADME, organism-based; design: dose 250 mg, route oral; in short: as §5
Homo sapiens [26] = test: Free Cmax in fasting human plasma at 250 mg, po; format: ADME, organism-based; settings: in vivo; in short: as §1

CC[C@H]1OC(=O)[C@H](C)[C@@H](O[C@H]2C[C@@](C)(OC)[C@@H](O)[C@H](C)O2)[C@H](C)[C@@H](O[C@@H]2O[C@H](C)C[C@H](N(C)C)[C@H]2O)[C@](C)(OC)C[C@@H](C)C(=O)[C@H](C)[C@@H](O)[C@]1(C)O [CLARITHROMYCIN]
half-life [1]: 3.7 h | half-life [2]: 3.4 h | half-life [3]: 3.8 h | Vdss (Homo sapiens [4]): 126.5 L | CL/F [5]: 312 mL/min | Activity [6]: 57.7% | Activity [7]: 54.3% | Tmax [8]: 3.8 h | half-life [9]: 3.7 h | Tmax [10]: 3.2 h | Tmax [11]: 3.2 h | Tmax [12]: 4 h | fraction unbound [13]: 0.287 | fraction unbound [14]: 0.231 | AUC(0-t) at 8 h [15]: 3630 ng·h/mL | fAUC (Homo sapiens [16]): 990 ng·h/mL | AUC(0-t) [17]: 240 ng·h/mL | AUC(0-t) at 8 h [18]: 290 ng·h/mL | AUC(0-t) at 24 h [19]: 4450 ng·h/mL | fAUC (Homo sapiens [20]): 1210 ng·h/mL | AUC(0-t) [21]: 350 ng·h/mL | AUC(0-t) at 24 h [22]: 480 ng·h/mL | Kp uu [23]: 0.29 | Kp uu [24]: 0.42 | Cmax [25]: 1090 ng/mL | fCmax (Homo sapiens [26]): 0.31 mg/L
